These results are taken from ChEMBL document CHEMBL5329186, “Identification of novel 1,2,3-triazole isatin derivatives as potent SARS-CoV-2 3CLpro inhibitors via click-chemistry-based rapid screening” (RSC Med Chem, 2023).

Calls of active or inactive are those of the source. No cut-off for these calls is given here.

In series [1] the target is Replicase polyprotein 1ab (Severe acute respiratory syndrome coronavirus 2) (UniProt P0DTD1). Briefly: Inhibition of SARS-CoV-2 MPro at 5 uM using MCAAVLQSGFR-Lys(Dnp)-Lys-NH2 as substrate in presence of DTT incubated for 10 mins by FRET assay. In a few lines:
(§1)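 3CLpro FRET assay at 5 μM compound, run as the standard protocol (10 min 37 °C preincubation, ex 320/em 405 nm kinetic read). The assay buffer either contained 4 mM DL-dithiothreitol or had none added. Ebselen served as the control.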

Series [2] shares this target. Briefly: Inhibition of SARS-CoV-2 MPro at 5 uM using MCAAVLQSGFR-Lys(Dnp)-Lys-NH2 as substrate incubated for 10 mins by FRET assay. In a few lines:
as §1

For series [3] the target is unchanged. Briefly: Inhibition of SARS-CoV-2 MPro at 1 uM using MCAAVLQSGFR-Lys(Dnp)-Lys-NH2 as substrate incubated for 10 mins by FRET assay relative to control.
For a further series, the system named is Vero C1008. Kind of series: Cytotoxicity against African green monkey Vero E6 assessed as inhibition of cell growth at 20 uM incubated for 26 hrs. Type of series: toxicity, cell-based. The settings on record: chlorocebus sabaeus, vero c1008, 26 h.
Series [4] in a line: Cytotoxicity against African green monkey Vero E6 assessed as inhibition of cell growth incubated for 26 hrs. Type of series: toxicity, cell-based. The settings on record: chlorocebus sabaeus, Vero E6 cells (Vero C1008). In a few lines:
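Vero E6 cells were seeded at 1.7 × 10^4/well in DMEM high glucose/10% FBS and grown 24 h at 37 °C, 5% CO2. Compound was then added in DMEM/5% FBS, final 1% DMSO, for 26 h. Viability was read with the CellTiter 96 aqueous nonradioactive proliferation assay. Values are averages of three or more replicate assays.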

Series [5] deals with Replicase polyprotein 1ab (Severe acute respiratory syndrome coronavirus 2, UniProt P0DTD1). Kind of series: Inhibition of SARS-CoV-2 MPro using MCAAVLQSGFR-Lys(Dnp)-Lys-NH2 as substrate incubated for 10 mins by FRET assay. In a few lines:
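Same 3CLpro FRET protocol (enzyme working 1.5 μM, substrate 500 μM, Tris/NaCl/glycerol buffer pH 7.3, 10 min 37 °C preincubation, ex 320/em 405 nm kinetic read for 10 min). Compounds were tested at 0.1, 0.5, 1 and 5 μM from 5 mM DMSO stocks. IC50 is the average of three independent experiments.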

A word on the inhibition: it is how much of the control response was suppressed. As to `O=c1c2ccccc2[se]n1-c1ccccc1`, the inhibition entry in series [1] was “inactive”. Further, the inhibition entry in series [2] is “Active”.

What is called CC50 is the concentration giving 50% cytotoxicity. One may read the IC50 as the concentration at which inhibition is half-maximal. `NC(=O)c1ccc2c(c1)C(=O)C(=O)N2Cc1cn(Cc2cccc(Cl)c2)nn1` showed an inhibition in series [3] of 76.4%. The inhibition entry in series [1] and in series [2] was “Active” each time. Moreover, the Activity entry in the series on Vero C1008 is “Not Active”. In series [4], the half-maximal cytotoxic concentration (CC50) at 26 h is over 20000 nM. Moreover, in series [5], the half-inhibitory concentration (IC50) was 440 nM.

In turn, `NC(=O)c1ccc2c(c1)C(=O)C(=O)N2Cc1ccc2ccccc2c1` came in with an inhibition in series [3] of 87.3%. For the same compound, the inhibition entry in series [1] and in series [2] was “Active” throughout. Also, in the series on Vero C1008, the Activity entry is on record as “Not Active”. The 50% cytotoxic concentration (CC50) at 26 h in series [4] is under 2200 nM. In series [5], this compound had an IC50 of 300 nM.

Regarding `NC(=O)c1ccc2c(c1)C(=O)C(=O)N2Cc1cn(Cc2ccc(C(F)(F)F)cc2F)nn1`, the inhibition in series [3] was found to be 78.1%. The Activity result with Vero C1008 is on record as “Not Active”. Further, the cytotoxic concentration (CC50) at 26 h in series [4] is over 20000 nM. The compound further registered an IC50 in series [5] of 530 nM.

As to `NC(=O)c1ccc2c(c1)C(=O)C(=O)N2Cc1cn(Cc2ccc(S(N)(=O)=O)cc2)nn1`, in series [3], the inhibition turned out to be 73.3%. The Activity entry with Vero C1008 is listed as “Not Active”. Moreover, in series [4], the cytotoxic concentration (CC50) at 26 h was over 20000 nM. The compound further had an IC50 in series [5] of 1120 nM.
